{"source": "ChEMBL document CHEMBL4270613", "about": "“Design, synthesis, biological evaluation and structure-activity relationship of sophoridine derivatives bearing pyrrole or indole scaffold as potential antitumor agents” (Eur J Med Chem, 2018)", "data": [{"system": "HepG2", "assay": "Antiproliferative activity against human HepG2 cells after 48 hrs by MTT assay", "assay_type": "functional, cell-based", "conditions": "HepG2, 48 h", "how_it_was_run": "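HepG2 exposed to compounds for 48 h; MTT readout; camptothecin positive control; IC50 calculated; mean ± SD of three independent experiments, each in triplicate.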", "units": {"IC50": "µM"}, "values": [{"smiles": "O=C1/C(=C/c2cccn2Cc2ccc(Br)cc2)CC[C@@H]2[C@H]3CCCN4CCC[C@H](CN12)[C@@H]34", "IC50": 12.6}, {"smiles": "O=C1/C(=C/c2cn(Cc3ccc(OCc4ccccc4)cc3)c3cc(Cl)ccc23)CC[C@@H]2[C@H]3CCCN4CCC[C@H](CN12)[C@@H]34", "IC50": 14.3}, {"smiles": "O=C1/C(=C/c2cn(Cc3ccc(OCc4ccc(OC(F)(F)F)cc4)cc3)c3ccccc23)CC[C@@H]2[C@H]3CCCN4CCC[C@H](CN12)[C@@H]34", "IC50": 6.01}, {"smiles": "COc1cc(Cn2cccc2/C=C2\\CC[C@@H]3[C@H]4CCCN5CCC[C@H](CN3C2=O)[C@@H]45)cc(OC)c1", "IC50": 21.2}, {"smiles": "Cc1cc(C)cc(Cn2cccc2/C=C2\\CC[C@@H]3[C@H]4CCCN5CCC[C@H](CN3C2=O)[C@@H]45)c1", "IC50": 14.8}, {"smiles": "COc1ccc(Cn2cccc2/C=C2\\CC[C@@H]3[C@H]4CCCN5CCC[C@H](CN3C2=O)[C@@H]45)cc1", "IC50": 30.1}, {"smiles": "O=C1/C(=C/c2cn(Cc3ccc(OCc4ccccc4)cc3)c3ccccc23)CC[C@@H]2[C@H]3CCCN4CCC[C@H](CN12)[C@@H]34", "IC50": 3.08}, {"smiles": "COc1ccc2c(c1)c(/C=C1\\CC[C@@H]3[C@H]4CCCN5CCC[C@H](CN3C1=O)[C@@H]45)cn2Cc1ccc(OCc2ccc(OC(F)(F)F)cc2)cc1", "IC50": 5.72}, {"smiles": "Cc1ccc(Cn2cccc2/C=C2\\CC[C@@H]3[C@H]4CCCN5CCC[C@H](CN3C2=O)[C@@H]45)cc1", "IC50": 17.3}, {"smiles": "O=C1/C(=C/c2cccn2Cc2ccc(OC(F)(F)F)cc2)CC[C@@H]2[C@H]3CCCN4CCC[C@H](CN12)[C@@H]34", "IC50": 26.5}, {"smiles": "Cc1ccc(COc2ccc(Cn3cc(/C=C4\\CC[C@@H]5[C@H]6CCCN7CCC[C@H](CN5C4=O)[C@@H]67)c4ccccc43)cc2)cc1", "IC50": 5.32}, {"smiles": "O=C1/C(=C/c2cn(Cc3c(Cl)cccc3Cl)c3ccccc23)CC[C@@H]2[C@H]3CCCN4CCC[C@H](CN12)[C@@H]34", "IC50": 9.78}, {"smiles": "O=C1/C(=C/c2cn(Cc3cccc(Br)c3)c3ccccc23)CC[C@@H]2[C@H]3CCCN4CCC[C@H](CN12)[C@@H]34", "IC50": 8.62}, {"smiles": "O=C1/C(=C/c2cn(Cc3ccc(OCc4ccc(F)cc4)cc3)c3ccccc23)CC[C@@H]2[C@H]3CCCN4CCC[C@H](CN12)[C@@H]34", "IC50": 4.83}, {"smiles": "O=C1/C(=C/c2cccn2Cc2ccc(Cl)cc2)CC[C@@H]2[C@H]3CCCN4CCC[C@H](CN12)[C@@H]34", "IC50": 13.5}, {"smiles": "Cc1cccc(Cn2cc(/C=C3\\CC[C@@H]4[C@H]5CCCN6CCC[C@H](CN4C3=O)[C@@H]56)c3ccccc32)c1", "IC50": 8.27}, {"smiles": "CC(C)(C)c1ccc(Cn2cc(/C=C3\\CC[C@@H]4[C@H]5CCCN6CCC[C@H](CN4C3=O)[C@@H]56)c3ccccc32)cc1", "IC50": 4.57}, {"smiles": "O=C1/C(=C/c2cccn2Cc2cccc(Cl)c2)CC[C@@H]2[C@H]3CCCN4CCC[C@H](CN12)[C@@H]34", "IC50": 16.6}, {"smiles": "COc1ccc2c(ccn2Cc2ccc(OCc3ccccc3)cc2)c1", "IC50": "> 50"}, {"smiles": "COc1cccc(Cn2cc(/C=C3\\CC[C@@H]4[C@H]5CCCN6CCC[C@H](CN4C3=O)[C@@H]56)c3ccccc32)c1", "IC50": 8.14}, {"smiles": "O=C1/C(=C/c2cccn2Cc2ccc(OCc3ccccc3)cc2)CC[C@@H]2[C@H]3CCCN4CCC[C@H](CN12)[C@@H]34", "IC50": 7.22}, {"smiles": "O=C1/C(=C/c2cn(Cc3ccccc3)c3ccccc23)CC[C@@H]2[C@H]3CCCN4CCC[C@H](CN12)[C@@H]34", "IC50": 6.95}, {"smiles": "O=C1/C(=C/c2ccc3c(ccn3Cc3ccc(OCc4ccccc4)cc3)c2)CC[C@@H]2[C@H]3CCCN4CCC[C@H](CN12)[C@@H]34", "IC50": 7.25}, {"smiles": "Cc1ccccc1Cn1cc(/C=C2\\CC[C@@H]3[C@H]4CCCN5CCC[C@H](CN3C2=O)[C@@H]45)c2ccccc21", "IC50": 16.3}, {"smiles": "CC(C)(C)c1ccc(COc2ccc(Cn3cc(/C=C4\\CC[C@@H]5[C@H]6CCCN7CCC[C@H](CN5C4=O)[C@@H]67)c4ccccc43)cc2)cc1", "IC50": 6.07}, {"smiles": "O=C1/C(=C/c2cn(Cc3ccc4ccccc4c3)c3ccccc23)CC[C@@H]2[C@H]3CCCN4CCC[C@H](CN12)[C@@H]34", "IC50": 12.8}, {"smiles": "O=C1/C(=C/c2cn(Cc3ccccc3Br)c3ccccc23)CC[C@@H]2[C@H]3CCCN4CCC[C@H](CN12)[C@@H]34", "IC50": 15.4}, {"smiles": "O=C1/C(=C/c2cccn2Cc2ccc(F)cc2)CC[C@@H]2[C@H]3CCCN4CCC[C@H](CN12)[C@@H]34", "IC50": 29.4}, {"smiles": "COc1ccc(Cn2cc(/C=C3\\CC[C@@H]4[C@H]5CCCN6CCC[C@H](CN4C3=O)[C@@H]56)c3ccccc32)cc1", "IC50": 8.23}, {"smiles": "O=C1/C(=C/c2cccn2Cc2ccccc2Br)CC[C@@H]2[C@H]3CCCN4CCC[C@H](CN12)[C@@H]34", "IC50": 13.5}, {"smiles": "COc1ccc(Br)c(Cn2cccc2/C=C2\\CC[C@@H]3[C@H]4CCCN5CCC[C@H](CN3C2=O)[C@@H]45)c1", "IC50": 9.66}, {"smiles": "CC(C)(C)c1ccc(Cn2cccc2/C=C2\\CC[C@@H]3[C@H]4CCCN5CCC[C@H](CN3C2=O)[C@@H]45)cc1", "IC50": 13.6}, {"smiles": "Cc1ccc(Cn2cc(/C=C3\\CC[C@@H]4[C@H]5CCCN6CCC[C@H](CN4C3=O)[C@@H]56)c3ccccc32)cc1", "IC50": 9.39}, {"smiles": "O=C1/C(=C/c2cn(Cc3ccc(OC(F)(F)F)cc3)c3ccccc23)CC[C@@H]2[C@H]3CCCN4CCC[C@H](CN12)[C@@H]34", "IC50": 8.73}, {"smiles": "COc1cc(Cn2cc(/C=C3\\CC[C@@H]4[C@H]5CCCN6CCC[C@H](CN4C3=O)[C@@H]56)c3ccccc32)cc(OC)c1", "IC50": 6.88}, {"smiles": "COc1ccc(Br)c(Cn2cc(/C=C3\\CC[C@@H]4[C@H]5CCCN6CCC[C@H](CN4C3=O)[C@@H]56)c3ccccc32)c1", "IC50": 4.16}, {"smiles": "c1ccc(COc2ccc(Cn3ccc4ccccc43)cc2)cc1", "IC50": "> 50"}, {"smiles": "O=C1/C(=C/c2cn(Cc3ccc(Cl)cc3)c3ccccc23)CC[C@@H]2[C@H]3CCCN4CCC[C@H](CN12)[C@@H]34", "IC50": 6.59}, {"smiles": "O=C1/C(=C/c2cn(Cc3ccc(OCc4ccc(Cl)cc4)cc3)c3ccccc23)CC[C@@H]2[C@H]3CCCN4CCC[C@H](CN12)[C@@H]34", "IC50": 6.17}, {"smiles": "COc1ccc2c(c1)c(/C=C1\\CC[C@@H]3[C@H]4CCCN5CCC[C@H](CN3C1=O)[C@@H]45)cn2Cc1ccc(OCc2ccc(Cl)cc2)cc1", "IC50": 3.97}, {"smiles": "O=C1/C(=C/c2cccn2Cc2ccc3ccccc3c2)CC[C@@H]2[C@H]3CCCN4CCC[C@H](CN12)[C@@H]34", "IC50": 16.1}, {"smiles": "O=C1/C(=C/c2cn(Cc3ccc(OCc4ccccc4)cc3)c3ccccc23)CC[C@@H]2[C@H]3CCCN4CCC[C@@H](CN12)[C@@H]34", "IC50": 9.96}, {"smiles": "Cc1ccc2c(c1)c(/C=C1\\CC[C@@H]3[C@H]4CCCN5CCC[C@H](CN3C1=O)[C@@H]45)cn2Cc1ccc(OCc2ccccc2)cc1", "IC50": 7.71}, {"smiles": "O=C1/C(=C/c2cn(Cc3ccccc3Cl)c3ccccc23)CC[C@@H]2[C@H]3CCCN4CCC[C@H](CN12)[C@@H]34", "IC50": 9.05}, {"smiles": "O=C1/C(=C/c2cn(Cc3ccc(Br)cc3)c3ccccc23)CC[C@@H]2[C@H]3CCCN4CCC[C@H](CN12)[C@@H]34", "IC50": 5.94}, {"smiles": "O=C1/C(=C/c2cccc3c2ccn3Cc2ccc(OCc3ccccc3)cc2)CC[C@@H]2[C@H]3CCCN4CCC[C@H](CN12)[C@@H]34", "IC50": 15.2}, {"smiles": "Cc1cc(C)cc(Cn2cc(/C=C3\\CC[C@@H]4[C@H]5CCCN6CCC[C@H](CN4C3=O)[C@@H]56)c3ccccc32)c1", "IC50": 4.56}, {"smiles": "O=C1/C(=C/c2cccn2Cc2ccccc2Cl)CC[C@@H]2[C@H]3CCCN4CCC[C@H](CN12)[C@@H]34", "IC50": 17.4}, {"smiles": "COc1ccc2c(c1)c(/C=C1\\CC[C@@H]3[C@H]4CCCN5CCC[C@H](CN3C1=O)[C@@H]45)cn2Cc1ccc(OCc2ccc(C)cc2)cc1", "IC50": 4.18}, {"smiles": "CC(C)(C)c1cc(Cn2cccc2/C=C2\\CC[C@@H]3[C@H]4CCCN5CCC[C@H](CN3C2=O)[C@@H]45)cc(C(C)(C)C)c1", "IC50": 18.1}, {"smiles": "O=C1/C(=C/c2cn(Cc3ccc(OCc4ccc(Br)cc4)cc3)c3ccccc23)CC[C@@H]2[C@H]3CCCN4CCC[C@H](CN12)[C@@H]34", "IC50": 10.1}, {"smiles": "COc1ccc2c(c1)c(/C=C1\\CC[C@@H]3[C@H]4CCCN5CCC[C@H](CN3C1=O)[C@@H]45)cn2Cc1ccc(OCc2ccc(Br)cc2)cc1", "IC50": 6.31}, {"smiles": "COc1ccc2c(c1)c(/C=C1\\CC[C@@H]3[C@H]4CCCN5CCC[C@H](CN3C1=O)[C@@H]45)cn2Cc1ccc(OCc2ccc(C(C)(C)C)cc2)cc1", "IC50": 5.86}, {"smiles": "Cn1cccc1/C=C1\\CC[C@@H]2[C@H]3CCCN4CCC[C@H](CN2C1=O)[C@@H]34", "IC50": "> 100"}, {"smiles": "O=C1/C(=C/c2cn(Cc3ccc(OCc4ccccc4)cc3)c3ccc(Br)cc23)CC[C@@H]2[C@H]3CCCN4CCC[C@H](CN12)[C@@H]34", "IC50": 3.97}, {"smiles": "Cc1ccccc1Cn1cccc1/C=C1\\CC[C@@H]2[C@H]3CCCN4CCC[C@H](CN2C1=O)[C@@H]34", "IC50": 25.3}, {"smiles": "O=C1/C(=C/c2cccn2Cc2ccccc2)CC[C@@H]2[C@H]3CCCN4CCC[C@H](CN12)[C@@H]34", "IC50": 10.9}, {"smiles": "COc1cccc(Cn2cccc2/C=C2\\CC[C@@H]3[C@H]4CCCN5CCC[C@H](CN3C2=O)[C@@H]45)c1", "IC50": 17.2}, {"smiles": "Cc1cccc(Cn2cccc2/C=C2\\CC[C@@H]3[C@H]4CCCN5CCC[C@H](CN3C2=O)[C@@H]45)c1", "IC50": 18.1}, {"smiles": "COc1ccc2c(c1)c(/C=C1\\CC[C@@H]3[C@H]4CCCN5CCC[C@H](CN3C1=O)[C@@H]45)cn2Cc1ccc(OCc2ccc(F)cc2)cc1", "IC50": 3.12}]}]}
